Format in all cases: cell-based
One test deals with Otop1 channels (Mus musculus, UniProt Q80VM9). Put plainly: patch-clamp, pH 8.5-evoked Otop1 currents with preincubated HIMOP. The following applies: 10 μM, preincubated at pH 7.4 for 2 min; 0 mV. In outline:
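Mouse Otop1 was expressed with EGFP in PAC-knockout HEK293T cells and whole-cell recorded with Cs-aspartate pipette solution (pH 7.3). Test compound was preincubated with cells at pH 7.4 (NMDG-Cl bath, 10 mM HEPES) for 2 min, then pH 8.5 stimulus applied (NMDG-Cl bath, 10 mM Tris).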
Background: In patch-clamp work, channel activity is measured electrically.

In a further test the target is mOtop1 R554N (Mus musculus, UniProt Q80VM9, R554N). Put plainly: patch-clamp, mOtop1 mutant. The conditions noted are these: Fig 5G, H.
A further test concerns the target mOtop1 T233A (Mus musculus, UniProt Q80VM9, T233A). Put plainly: patch-clamp, mOtop1 mutant. The following applies: 10 μM; pH 5.5. In outline: (§1)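 Alanine-substituted mOtop1 mutants were co-transfected (2.5 μg channel plus 0.5 μg EGFP plasmid, Lipofectamine 2000) into PAC-knockout HEK293T cells. Whole-cell recording 16–24 h after seeding on PLL coverslips. Pipette (mM): 120 Cs-aspartate, 15 CsCl, 2 Mg-ATP, 5 EGTA, 2.4 CaCl2, 10 HEPES, pH 7.3. Bath (mM): 160 NMDG-Cl, 2 CaCl2, 10 MES, pH 5.5, with 10 μM test compound. Response compared with wild-type mOtop1.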

For the next test, the target named is mOtop1 L243A (Mus musculus, UniProt Q80VM9, L243A). Put plainly: patch-clamp, mOtop1 mutant. The following applies: 10 μM; pH 5.5. The essentials:
as §1

A further test has as its target mOtop1 T240A (Mus musculus, UniProt Q80VM9, T240A). Put plainly: patch-clamp, mOtop1 mutant. The following applies: 10 μM; pH 5.5. In outline:
as §1

For test [1], the target named is T1, mouse Otop1 (mOtop1) channels (Mus musculus, UniProt Q80VM9).
T1 sequence (Q80VM9 1-600): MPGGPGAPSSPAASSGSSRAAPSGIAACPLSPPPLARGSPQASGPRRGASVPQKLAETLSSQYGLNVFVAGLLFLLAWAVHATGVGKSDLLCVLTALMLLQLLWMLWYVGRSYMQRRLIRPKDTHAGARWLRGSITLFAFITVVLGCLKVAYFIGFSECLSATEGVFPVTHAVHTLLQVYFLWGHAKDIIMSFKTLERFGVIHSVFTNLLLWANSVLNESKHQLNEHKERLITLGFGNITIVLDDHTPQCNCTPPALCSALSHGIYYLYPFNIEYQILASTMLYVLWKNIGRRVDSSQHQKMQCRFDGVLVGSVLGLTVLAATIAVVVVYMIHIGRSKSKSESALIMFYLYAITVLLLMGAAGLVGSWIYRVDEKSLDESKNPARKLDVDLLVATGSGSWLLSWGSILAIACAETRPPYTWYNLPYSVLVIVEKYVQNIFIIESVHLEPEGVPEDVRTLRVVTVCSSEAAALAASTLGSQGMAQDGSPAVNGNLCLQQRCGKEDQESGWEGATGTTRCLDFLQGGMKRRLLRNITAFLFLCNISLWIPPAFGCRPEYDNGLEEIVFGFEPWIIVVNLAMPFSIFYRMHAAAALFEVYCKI
The following applies: 10 μM MFaN; pH 5.5.

A further test addresses mOtop1 I241A (Mus musculus, UniProt Q80VM9, I241A). Put plainly: patch-clamp, mOtop1 mutant. The conditions noted are these: 10 μM; pH 5.5. In outline: as §1
For test [2], the target named is T1, mouse Otop1 (mOtop1) channels. Put plainly: reversal potential. The conditions noted are these: 10 μM; pH 5.5; bath NMDG+, Na+, K+ or Cs+.
The target of a further test is mOtop1 E229A (Mus musculus, UniProt Q80VM9, E229A). Put plainly: patch-clamp, mOtop1 mutant. The conditions noted are these: 10 μM; pH 5.5. In outline: as §1
A further test addresses mOtop1 I239A (Mus musculus, UniProt Q80VM9, I239A). Put plainly: patch-clamp, mOtop1 mutant. The conditions noted are these: 10 μM; pH 5.5. In outline: as §1
The next test has as its target mOtop1 R554Q (Mus musculus, UniProt Q80VM9, R554Q). Put plainly: patch-clamp, mOtop1 mutant. The conditions noted are these: Fig 5G, H.
The target in a further test is mOtop1 R554C (Mus musculus, UniProt Q80VM9, R554C). Put plainly: patch-clamp, mOtop1 mutant. The following applies: Fig 5G, H.
Another test concerns the target mOtop1 D244A (Mus musculus, UniProt Q80VM9, D244A). Put plainly: patch-clamp, mOtop1 mutant. The following applies: 10 μM; pH 5.5. In outline:
as §1

A further test deals with mOtop1 D245A (Mus musculus, UniProt Q80VM9, D245A). Put plainly: patch-clamp, mOtop1 mutant. The following applies: 10 μM; pH 5.5. In outline: as §1
Another test has as its target mOtop1 R554E (Mus musculus, UniProt Q80VM9, R554E). Put plainly: patch-clamp, mOtop1 mutant. The conditions noted are these: Fig 5G, H.
A further test deals with mOtop1 R554K (Mus musculus, UniProt Q80VM9, R554K). Put plainly: patch-clamp, mOtop1 mutant. The conditions noted are these: Fig 5G, H.
Test [3] deals with T1, mouse Otop1 (mOtop1) channels. Put plainly: activation time constant. The conditions noted are these: 10 μM; before or concurrently with pH 5.5 stimulus.
Another test has as its target mOtop1 H246A (Mus musculus, UniProt Q80VM9, H246A). Put plainly: patch-clamp, mOtop1 mutant. The conditions noted are these: 10 μM; pH 5.5. In outline:
as §1

A further test has as its target mOtop1 E226A (Mus musculus, UniProt Q80VM9, E226A). Put plainly: patch-clamp, mOtop1 mutant. The following applies: 10 μM; pH 5.5. The essentials: as §1

Here are results for 2 molecules from paper PMC11865470 (Communications Biology, 2025).

Structures are written as SMILES.

Sequence of mOtop1 R554K (Q80VM9 whole entry R554K): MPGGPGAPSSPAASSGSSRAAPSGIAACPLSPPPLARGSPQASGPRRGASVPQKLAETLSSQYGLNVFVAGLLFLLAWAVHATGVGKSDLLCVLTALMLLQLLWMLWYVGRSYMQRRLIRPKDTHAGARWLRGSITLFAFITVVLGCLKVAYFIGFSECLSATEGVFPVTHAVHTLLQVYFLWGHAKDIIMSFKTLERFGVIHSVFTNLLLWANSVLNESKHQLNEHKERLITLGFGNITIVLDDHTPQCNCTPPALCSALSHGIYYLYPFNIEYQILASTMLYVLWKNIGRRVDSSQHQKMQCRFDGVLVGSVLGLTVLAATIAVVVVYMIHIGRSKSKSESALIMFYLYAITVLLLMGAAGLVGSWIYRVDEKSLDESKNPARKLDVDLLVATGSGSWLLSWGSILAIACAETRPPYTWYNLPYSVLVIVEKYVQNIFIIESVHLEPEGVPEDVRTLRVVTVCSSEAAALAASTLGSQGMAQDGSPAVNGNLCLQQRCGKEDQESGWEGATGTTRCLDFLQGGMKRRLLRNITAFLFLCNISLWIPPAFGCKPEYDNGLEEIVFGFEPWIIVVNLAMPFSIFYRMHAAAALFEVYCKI
Sequence of mOtop1 I241A (Q80VM9 whole entry I241A): as the sequence (Q80VM9 whole entry R554K) above, with I241A, K554R counted along it
Sequence of mOtop1 H246A (Q80VM9 whole entry H246A): as the sequence (Q80VM9 whole entry R554K) above, with H246A, K554R counted along it
Sequence of mOtop1 I239A (Q80VM9 whole entry I239A): as the sequence (Q80VM9 whole entry R554K) above, with I239A, K554R counted along it
Sequence of mOtop1 R554E (Q80VM9 whole entry R554E): as the sequence (Q80VM9 whole entry R554K) above, with K554E counted along it
Sequence of mOtop1 T233A (Q80VM9 whole entry T233A): as the sequence (Q80VM9 whole entry R554K) above, with T233A, K554R counted along it
Sequence of mOtop1 R554C (Q80VM9 whole entry R554C): as the sequence (Q80VM9 whole entry R554K) above, with K554C counted along it
Sequence of mOtop1 E229A (Q80VM9 whole entry E229A): as the sequence (Q80VM9 whole entry R554K) above, with E229A, K554R counted along it
Sequence of mOtop1 D245A (Q80VM9 whole entry D245A): as the sequence (Q80VM9 whole entry R554K) above, with D245A, K554R counted along it
Sequence of mOtop1 T240A (Q80VM9 whole entry T240A): as the sequence (Q80VM9 whole entry R554K) above, with T240A, K554R counted along it
Sequence of mOtop1 E226A (Q80VM9 whole entry E226A): as the sequence (Q80VM9 whole entry R554K) above, with E226A, K554R counted along it
Sequence of mOtop1 L243A (Q80VM9 whole entry L243A): as the sequence (Q80VM9 whole entry R554K) above, with L243A, K554R counted along it
Sequence of mOtop1 D244A (Q80VM9 whole entry D244A): as the sequence (Q80VM9 whole entry R554K) above, with D244A, K554R counted along it
Sequence of mOtop1 R554Q (Q80VM9 whole entry R554Q): as the sequence (Q80VM9 whole entry R554K) above, with K554Q counted along it
Sequence of mOtop1 R554N (Q80VM9 whole entry R554N): as the sequence (Q80VM9 whole entry R554K) above, with K554N counted along it

As to `CC(C)c1noc2ncc(C(=O)c3ccccc3O)cc12` [HIMOP, (2-hydroxyphenyl)-(3-propan-2-yl-5-isoxazolo[5,4-b]pyridinyl)methanone], the “effect on pH 8.5-evoked Otop1 currents” value on Otop1 channels is on record as “significantly enhanced”.

In the case of `Cc1ccc(C(=O)Nc2ccc3ccccc3c2)o1` [MFaN, 5-methyl-N-2-naphthyl-2-furamide], the “effect of mutation on MFaN's potentiation effect vs WT mOtop1” value at mOtop1 R554N is “eliminated”; on mOtop1 R554Q, “eliminated”; on mOtop1 R554C, “eliminated”; on mOtop1 R554E it was “eliminated”; on mOtop1 R554K it was “did not affect”. Moreover, the “response of mutant to MFaN compared to wild-type mOtop1” value was “markedly reduced” on mOtop1 T233A; “significantly enhanced” at mOtop1 L243A; “markedly reduced” on mOtop1 T240A; “markedly reduced” on mOtop1 I241A; “significantly enhanced” at mOtop1 E229A; “markedly reduced” on mOtop1 I239A. For the same molecule, the “response of mutant to MFaN compared to wild-type mOtop1” value is “markedly reduced” at mOtop1 D244A, “significantly enhanced” on mOtop1 D245A, “significantly enhanced” at mOtop1 H246A and “markedly reduced” at mOtop1 E226A. Further, the “effect on inhibition of mOtop1 by Zn2+” value in test [1] is recorded as “without affecting”. For the same molecule, in test [2], the “effect on Vrev of the mOtop1 channel” value is reported as “did not change”. The “effect on the activation rate of mOtop1 channels” value in test [3] is “had no effect”.
